The record followed here is the RNAGym collection of RNA variant scans (doi:10.1126/science.aae0568).

Sequences and labels used below:
B1: tRNA (parent)
chain: GUUCCGUUGGCGUAAUGGUAACGCGUCUCCCUCCUAAGGAGAAGACUGCGGGUUCGAGUCCCGUACGGAACG

Fewer inactive variants are shown than the library holds. Where only a bound is given, the exact number is not on record here.

In this data set the parent is B1. Nature of the data set: yeast fitness relative to wild type (ratio to wild type); higher = fitter; tRNA-Arg(CCU), competitive growth, 37 C, YPD. The gist of the method:
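Genotype frequency changes were the basis for Darwinian fitness relative to wild type. The frequencies came from 100-nucleotide paired-end sequencing of gene amplicons from the start population and each end population of pooled yeast strains with tRNA-Arg(CCU) gene variants at the native locus. Competition ran in YPD at 37°C for 24 hours in six replicates, genotypes needed ≥ 100 starting reads, and estimates < 0.5 were set to 0.5.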
Regarding C46A G50A, the yeast fitness amounted to 0.925. To G48A C49U C62U A69U belongs 0.553; to A42U C61G A65C C66G, 0.89.

Consider G48A C49A G67U, for which the yeast fitness is 0.572.

For G44A C60U C62G, the yeast fitness is 0.596.

U47C G58C: the yeast fitness was determined as 0.971. For the variant A43G A57G, the yeast fitness amounted to 0.924. As for G44C C60U A70G, the figure is at most 0.5.

Take A43C G58A: the yeast fitness turned out to be 0.944. As to A43C G68U, the yeast fitness turned out to be 0.868. In the case of G44A A45G G51C, the yeast fitness is at most 0.5. As for A42U G52C, the figure is 0.694. Regarding U47C C60U, the yeast fitness turned out to be 0.722. To U47C C60G belongs 0.651; to U47A G51A A69G, at most 0.5; to A42G C55U, 0.688. Take A45U G50A U64C: the yeast fitness stood at 0.72. In the case of A45C U54A C66U, the yeast fitness was at most 0.5.

Turning to C46A G67C, the yeast fitness came out at 0.896. To A45G C55U A65G belongs 0.544; to A45G C55U A65C, at most 0.5; to G44C C62U C66G, at most 0.5. On to G44A C46U A69C, for which the yeast fitness was determined as 0.996. To A42G C46G C49U belongs 0.744.

Take G48A C49G C60G: the yeast fitness was found to be 0.576. To G44C G50C A57G A65C belongs 0.561; to A42U A43G G48C U53A A69C, 0.589. To G44C A69C belongs 0.85. Regarding G44C A69U, the yeast fitness amounted to 0.895. As for G44A C49G A70U, the figure is at most 0.5; as for C46U C66G G67U, at most 0.5. To A42G C46U A65C belongs 0.665; to C46U G67C, 1.02. To A45U C49G belongs 0.872; to C46G C49A C61U, 0.597; to A45C A65G C66U, 0.679. Turning to C46A C62U A69U, the yeast fitness was 0.735.

For the variant C46U G51C U64A, the yeast fitness is at most 0.5. As for A42C U54A, the figure is 0.567.

As to A42C U54C, the yeast fitness was determined as 0.796.

Turning to A45G G50A U54C, the yeast fitness is at most 0.5. As for C46G U53A, the figure is 0.75. Take G44C A70C: the yeast fitness was 0.927.

With G44C A70U, the yeast fitness was determined as 0.959. As to A45C G48A A70U, the yeast fitness turned out to be 0.654. Consider A42U C66G, for which the yeast fitness was found to be 0.712. To U47C G48A belongs 0.96; to A42C G50A C61G, 0.793. Consider C46G U54G, for which the yeast fitness was 0.527. Consider C46G U54A, for which the yeast fitness was found to be 0.702. As for A42G A45C G48C, the figure is at most 0.5; as for A45C C46U, 1.02; as for A42U U53C, 0.732.

Regarding A42G C46U A57C, the yeast fitness was at most 0.5. For the variant A45G A57U, the yeast fitness turned out to be 0.751. As to G44C U47C G58A, the yeast fitness turned out to be 0.766. For C46A G58C, the yeast fitness turned out to be 0.874. To A45G C46U G51C belongs at most 0.5; to A43U C49G C55G, 0.988; to A45G U47C C62A A65U C66A, at most 0.5. With A42G C49U, the yeast fitness came out at 0.801. Turning to U47C A65G, the yeast fitness worked out at 0.92. As to A45U C49G A70U, the yeast fitness stood at 0.63. For the variant U47C A70G, the yeast fitness is 1.03.

On to C46U G50C, for which the yeast fitness came out at 0.819. As for U47A G48A A70U, the figure is 0.748; as for A43C U47A, 0.732; as for C46U G51A, 1.02. Turning to C46U A65C, the yeast fitness turned out to be 0.997. With C46U U59C, the yeast fitness was 1.03. To C46U U59G belongs 0.962. To A42G C46G belongs 0.886. Take A42G C46A: the yeast fitness came out at 0.908. Turning to A43U C55A A65U A70G, the yeast fitness is 0.56.

Turning to A45G A70C, the yeast fitness amounted to 0.989. To U47C C62G A65C belongs at most 0.5; to A42C A43U G67C, at most 0.5; to A42C U47C G58C, 0.644.

For the variant A45U A65C G68A, the yeast fitness worked out at 0.567. For A45G C46U G51C G67C, the yeast fitness is at most 0.5.

A43U G50C A65C: the yeast fitness is 0.556. To A43C G56A belongs 0.949; to A45G G51A U59C, at most 0.5; to A45C G68C, 0.839. For A43G C66U, the yeast fitness was 0.887. To A43G C66G belongs 0.699; to A43U G63C A70U, 0.54; to A45G C55U G67A A69G, at most 0.5. Take A42C U53A U54C U64A: the yeast fitness was at most 0.5.

As for A45G G58A, the yeast fitness was 1.04. As for A42U U47C C62U, the figure is 0.628; as for A45U G52A A70U, 0.574. A43U G44A C46A: the yeast fitness was 0.654. To C46U G58A C62U belongs 0.665. With U47C U59C, the yeast fitness came out at 0.926.

Consider A42U C55U A69C, for which the yeast fitness turned out to be 0.511.

For the variant A43U G51A, the yeast fitness came to 1. As for A43U C49G A69C, the figure is 0.512. To A42U G56A G63C belongs at most 0.5; to A43G G51A A69C, at most 0.5; to A43C G48A G58C, 0.689.

On to A43C U64G, for which the yeast fitness amounted to 0.618. To A45C G50A C62U belongs 0.868; to C46U G48C, 0.951. As for G44A G58C C66U, the figure is 0.667. As for A42G A43U C46U C62U, the figure is 0.551; as for A42G C62A, 0.786. As for C46U G56A G67A, the yeast fitness turned out to be 0.686.

As to A45U C66U, the yeast fitness amounted to 0.979.

For the variant A45U C66A, the yeast fitness turned out to be 0.649. As for G44C C46G C55U, the figure is at most 0.5; as for C46G C55U, 0.769; as for A45U G56C G58A A65U, 0.5.

With A42C G48A G50A C61G, the yeast fitness was found to be 0.553. To A42C G58A belongs 0.951; to G44C C46U C62G, 0.787; to A42G A57C, 0.7. As for C46U G68A, the figure is 0.9; as for C46U G68U, 0.857.

As to U47A G68C, the yeast fitness was determined as 0.606.

C46G G48A G52A: the yeast fitness was 0.913. As for A42G G56U, the yeast fitness amounted to 0.565. Turning to A45C A65C, the yeast fitness was found to be 0.683.

In the case of A45G C55U G67A, the yeast fitness stood at 0.656. To A42U G63A A65G belongs 0.572; to A42U C46U A57U, 0.538; to A45G U53G C66U A69U, at most 0.5. Regarding A45C G63A A69U, the yeast fitness was 0.793. As for A43G G58C, the figure is 0.855; as for C46G G51A G52A, 0.566; as for A42G G44C C60G, 0.606.

As to A43U C55A A65U, the yeast fitness worked out at 0.515. Turning to G44C G58C, the yeast fitness turned out to be 0.919. As to G44C G58A, the yeast fitness was found to be 1.02. For the variant A43C A45U C61A C62U C66U, the yeast fitness is at most 0.5. To U47G G68C belongs 0.563; to A45U U54C, 0.886.

For A42G A65G, the yeast fitness is 0.735.

For C46A C61U A69G, the yeast fitness is at most 0.5.

For A42G U47G G68U, the yeast fitness is at most 0.5. On to A42G G51A C60A, for which the yeast fitness was at most 0.5. To A42C A57U C66U belongs at most 0.5.

Take G48A A65U: the yeast fitness came to 1.02. To A43U U54A belongs 0.683. As for A43U U54C, the figure is 0.92; as for A43C C61G, 0.66. Take A45U G63C: the yeast fitness was 0.542. As for A45C A70U, the figure is 0.862; as for C46U C66U, 1.02. To U47C C61G A65C belongs at most 0.5; to A42U A43G G48C U53A A70C, 0.525; to A45G G51A, 0.716. As for A42U A57U C61U, the figure is at most 0.5; as for G48A C49G, 1.05; as for A45C U47C U64C A65C, 0.725.

Turning to U47C A65C C66G, the yeast fitness was at most 0.5.

Take A45G U47C G48C U59A: the yeast fitness is 0.576. As for G44U G58A, the figure is 0.946; as for A42C G48C A70U, 0.666; as for G41C G63C A65U, at most 0.5. Regarding C46U U54C, the yeast fitness was determined as 0.717. As for A43U G51C A57C C60G G67A, the figure is 0.663.

As for A42U A57U, the yeast fitness is 0.682. As for A45G C61U, the figure is 1.03; as for A43U G51C C61G, 0.593; as for A45C G67C, 0.639. For the variant A45C G67U, the yeast fitness worked out at 0.874.
